Laboratory results published in ChEMBL document CHEMBL1144265, “Syntheses of 2,4,6-trisubstituted triazines as antimalarial agents” (Bioorg Med Chem Lett, 2005).
In brackets after ≈: the same amount, converted by molar mass.

How the values were obtained:
[1] = In vitro PKa value was determined; type: physicochemical
[2] = Partition coefficient (logP); type: physicochemical; settings: octanol/water
[3] = tested on: Plasmodium falciparum; experiment: In vitro minimum inhibiting concentration for schizont maturation from ring stage parasite over 40 hrs; type: functional
Outline: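 P. falciparum NF-54 kept in RPMI-1640 with 25 mM HEPES and 1% D-glucose. Rieckmann microassay: compound at […] in duplicate wells with parasitized cells, 37 °C in a candle jar for 36–40 h. Giemsa-stained smears were read by microscopy for ring-to-trophozoite/schizont maturation. MIC taken as the concentration that blocks complete maturation to schizonts.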

Row | pKa [1] | logP [2] | MIC [3] [µg/mL] | Compound
1 | 2.86 | -0.56 | 50 (≈ 149 µM) | O=[N+]([O-])c1ccc(Nc2nc(NCCO)nc(NCCO)n2)cc1
2 | 1.96 | 0.345 | 1 (≈ 2.16 µM) | O=[N+]([O-])c1ccc(Nc2nc(NCCCn3ccnc3)nc(NCCCn3ccnc3)n2)cc1
3 | 2.98 | -0.06 | 10 (≈ 25.8 µM) | O=[N+]([O-])c1ccc(Nc2nc(N3CCOCC3)nc(N3CCOCC3)n2)cc1
4 | 3.68 | 2.84 | 50 (≈ 139 µM) | CC(C)(C)Nc1nc(Nc2ccc([N+](=O)[O-])cc2)nc(NC(C)(C)C)n1
5 | 3.13 | 1.94 | 10 (≈ 23 µM) | O=[N+]([O-])c1ccc(Nc2nc(Nc3cccc(F)c3)nc(Nc3cccc(F)c3)n2)cc1
6 | 2.88 | 1.68 | 10 (≈ 23.4 µM) | O=[N+]([O-])c1ccc(Nc2nc(NCc3ccccc3)nc(NCc3ccccc3)n2)cc1
7 | 2.86 | 1.64 | 10 (≈ 18.6 µM) | O=[N+]([O-])c1ccc(Nc2nc(N3CCN(c4ccccc4)CC3)nc(N3CCN(c4ccccc4)CC3)n2)cc1
8 | 2.58 | 0.356 | 1 (≈ 2.43 µM) | O=[N+]([O-])c1ccc(Nc2nc(NC3CCCCC3)nc(NC3CCCCC3)n2)cc1
9 | 3.62 | 2.46 | 50 (≈ 141 µM) | O=[N+]([O-])c1ccc(Nc2nc(N3CCCC3)nc(N3CCCC3)n2)cc1
10 | 1.88 | 0.228 | 1 (≈ 2.42 µM) | CN1CCN(c2nc(Nc3ccc([N+](=O)[O-])cc3)nc(N3CCN(C)CC3)n2)CC1
11 | 3.05 | 2.06 | 10 (≈ 27.8 µM) | CCN(CC)c1nc(Nc2ccc([N+](=O)[O-])cc2)nc(N(CC)CC)n1
12 | 3.82 | 2.94 | 64 (≈ 254 µM) | CC1(C)N=C(N)N=C(N)N1c1ccc(Cl)cc1 [CYCLOGUANIL]
13 | 2.32 | 0.396 | 2 (≈ 5.56 µM) | CCCCNc1nc(NCCCC)nc(Nc2ccc([N+](=O)[O-])cc2)n1
14 | 2.94 | 1.64 | 10 (≈ 20.8 µM) | O=[N+]([O-])c1ccc(Nc2nc(N3CCc4cccnc4C3)nc(N3CCc4cccnc4C3)n2)cc1
15 | 2.12 | 0.92 | 2 (≈ 3.54 µM) | O=[N+]([O-])c1ccc(Nc2nc(N3CCN(Cc4ccccc4)CC3)nc(N3CCN(Cc4ccccc4)CC3)n2)cc1
16 | 2.64 | 0.372 | 2 (≈ 4.55 µM) | O=[N+]([O-])c1ccc(Nc2nc(NC3CCCCCC3)nc(NC3CCCCCC3)n2)cc1
17 | 3.95 | 2.54 | 50 (≈ 130 µM) | O=[N+]([O-])c1ccc(Nc2nc(N3CCCCC3)nc(N3CCCCC3)n2)cc1
